# Experiments:
# Histamine H3 receptor = Histamine H3 receptor (Homo sapiens, UniProt Q9Y5N1); experiment: Inverse agonist activity at human cloned histamine H3 receptor assessed as inhibition of (R)-alpha-methylhistamine-induced [35S]GTPgammaS binding; format: functional
# How it was run: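 [35S]GTPγS binding assay in membranes isolated from cells transfected with cloned human H3 receptors.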
# Histamine H1 receptor = Histamine H1 receptor (Homo sapiens, UniProt P35367); experiment: Inhibition of histamine H1 receptor
# [1] = Metabolic stability in cryopreserved rat hepatocytes assessed as hepatic clearance by serum incubation method; format: ADME, cell-based, Liver, Hepatocyte
# How it was run: (§1)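 Hepatic clearance estimated by the serum incubation method in human and rat hepatocytes, expressed as mL/min/kg.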
# Histamine H2 receptor = Histamine H2 receptor (Homo sapiens, UniProt P25021); experiment: Inhibition of histamine H2 receptor
# [2] = Drug concentration in Sprague-Dawley rat cerebrospinal fluid at 10 mg/kg, po after 2 hrs; format: ADME, organism-based; set-up: dose 10 mg/kg, route oral; details: read-out: Drug uptake
# How it was run: (§2)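 SD rats, n = 3 (mean), dosed orally at 10 mg/kg. Plasma, brain and cerebrospinal fluid levels measured at 2 h post-dose; brain expressed as nmol/g, plasma and CSF as µM.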
# Histamine H4 receptor = Histamine H4 receptor (Homo sapiens, UniProt Q9H3N8); experiment: Inhibition of histamine H4 receptor
# [3] = Plasma clearance in Sprague-Dawley rat at 1 mg/kg, iv; format: ADME, organism-based; set-up: dose 1 mg/kg, route intravenous
# How it was run: (§3)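 Sprague-Dawley rats, n = 3, mean values reported; dosed iv at 1 mg/kg or orally at 3 mg/kg. Parameters derived from the plasma profile: half-life, Vdss, plasma clearance (iv), Tmax, Cmax and oral bioavailability (po).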
# [4] = Cmax in Sprague-Dawley rat at 3 mg/kg, po; format: ADME, organism-based; set-up: dose 3 mg/kg, route oral; details: in vivo; how it was run: as §3
# [5] = Plasma concentration in Sprague-Dawley rat at 10 mg/kg, po after 2 hrs; format: ADME, organism-based; set-up: dose 10 mg/kg, route oral; details: read-out: Drug uptake; how it was run: as §2
# [6] = Volume of distribution at steady state in Sprague-Dawley rat at 1 mg/kg, iv; format: ADME, organism-based; set-up: dose 1 mg/kg, route intravenous; details: in vivo, read-out: Vdss; how it was run: as §3
# [7] = Half life in Sprague-Dawley rat at 3 mg/kg, po; format: ADME, organism-based; set-up: dose 3 mg/kg, route oral; details: in vivo; how it was run: as §3
# [8] = Bioavailability in Sprague-Dawley rat at 3 mg/kg, po; format: ADME, organism-based; details: in vivo; how it was run: as §3
# Brain [9] = experiment: Drug concentration in Sprague-Dawley rat brain at 10 mg/kg, po after 2 hrs; format: ADME, organism-based; set-up: dose 10 mg/kg, route oral; details: in vivo; how it was run: as §2
# [10] = Metabolic stability in cryopreserved human hepatocytes assessed as hepatic clearance by serum incubation method; format: ADME, cell-based, Liver, Hepatocyte; how it was run: as §1
# [11] = Tmax in Sprague-Dawley rat at 3 mg/kg, po; format: ADME, organism-based; set-up: dose 3 mg/kg, route oral; details: in vivo; how it was run: as §3
# [12] = Half life in Sprague-Dawley rat at 1 mg/kg, iv; format: ADME, organism-based; set-up: dose 1 mg/kg, route intravenous; details: in vivo; how it was run: as §3
# [13] = molecular target: Voltage-gated inwardly rectifying potassium channel KCNH2 (Homo sapiens, UniProt Q12809); experiment: Displacement of [35S]N-[(4R)-1'-[(2R)-6-cyano-1,2,3,4-tetrahydro-2-naphthalenyl]-3,4-dihydro-4-hydroxyspiro[2H-1-benzopyran-2,4'-piperidin]-6-yl]methanesulfonamide from human ERG in HEK293 cells; format: cell-based
# LLC-PK1 [14] = experiment: Ratio of permeability from basolateral to apical over apical to basolateral side of pig LLC-PK1 cells transfected with human MDR1 by P-gp transport assay; format: ADME, cell-based, Sus scrofa
# How it was run: (§4)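 Transcellular transport measured across LLC-PK1 cell monolayers transfected with human MDR1 or mouse mdr1a. Ratio computed as (B-to-A)/(A-to-B) permeability; mean of n ≥ 3. Ratio above 3.0 taken to indicate a P-gp substrate.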
# [15] = Plasma concentration in Sprague-Dawley rat at 1 mg/kg, iv after 10 mins; format: ADME, organism-based; set-up: dose 1 mg/kg, route intravenous; details: read-out: Drug uptake
# How it was run: (§5)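 SD rats, n = 3 (mean), dosed iv at 1 mg/kg. Plasma, brain and CSF levels measured 10 min after dosing; brain expressed as nmol/g, plasma and CSF as µM.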
# [16] = Drug concentration in Sprague-Dawley rat cerebrospinal fluid at 1 mg/kg, iv after 10 mins; format: ADME, organism-based; set-up: dose 1 mg/kg, route intravenous; details: read-out: Drug uptake; how it was run: as §5
# LLC-PK1 [17] = experiment: Ratio of permeability from basolateral to apical over apical to basolateral side of pig LLC-PK1 cells transfected with mouse MDR1a by P-gp transport assay; format: ADME, cell-based, Sus scrofa; how it was run: as §4
# Brain [18] = experiment: Drug concentration in Sprague-Dawley rat brain at 1 mg/kg, iv after 10 mins; format: ADME, organism-based; set-up: dose 1 mg/kg, route intravenous; details: in vivo; how it was run: as §5
# Histamine H3 receptor, sequence (Q9Y5N1 whole entry): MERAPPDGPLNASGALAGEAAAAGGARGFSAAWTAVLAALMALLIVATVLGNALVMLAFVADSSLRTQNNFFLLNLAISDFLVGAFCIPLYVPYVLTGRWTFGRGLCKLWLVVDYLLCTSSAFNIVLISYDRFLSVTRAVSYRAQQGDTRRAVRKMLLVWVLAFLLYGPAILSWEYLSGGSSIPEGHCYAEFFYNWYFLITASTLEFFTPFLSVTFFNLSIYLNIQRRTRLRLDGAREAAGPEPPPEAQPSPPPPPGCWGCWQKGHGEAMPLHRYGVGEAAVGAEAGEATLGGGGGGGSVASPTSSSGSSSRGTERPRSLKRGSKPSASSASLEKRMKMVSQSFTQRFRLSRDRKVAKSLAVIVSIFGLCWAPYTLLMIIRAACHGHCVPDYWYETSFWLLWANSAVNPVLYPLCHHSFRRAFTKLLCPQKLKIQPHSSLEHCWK
# Histamine H4 receptor, sequence (Q9H3N8 whole entry): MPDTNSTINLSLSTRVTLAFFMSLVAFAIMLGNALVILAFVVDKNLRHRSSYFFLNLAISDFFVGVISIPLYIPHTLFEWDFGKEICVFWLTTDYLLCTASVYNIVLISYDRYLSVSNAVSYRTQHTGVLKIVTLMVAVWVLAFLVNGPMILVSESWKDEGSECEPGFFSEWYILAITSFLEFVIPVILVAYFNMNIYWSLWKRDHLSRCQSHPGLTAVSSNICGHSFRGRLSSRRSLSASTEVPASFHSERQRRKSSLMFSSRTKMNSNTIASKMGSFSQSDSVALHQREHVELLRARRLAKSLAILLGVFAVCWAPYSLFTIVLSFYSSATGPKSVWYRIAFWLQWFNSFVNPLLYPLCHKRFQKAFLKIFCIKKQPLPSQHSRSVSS
# Histamine H2 receptor, sequence (P25021 whole entry): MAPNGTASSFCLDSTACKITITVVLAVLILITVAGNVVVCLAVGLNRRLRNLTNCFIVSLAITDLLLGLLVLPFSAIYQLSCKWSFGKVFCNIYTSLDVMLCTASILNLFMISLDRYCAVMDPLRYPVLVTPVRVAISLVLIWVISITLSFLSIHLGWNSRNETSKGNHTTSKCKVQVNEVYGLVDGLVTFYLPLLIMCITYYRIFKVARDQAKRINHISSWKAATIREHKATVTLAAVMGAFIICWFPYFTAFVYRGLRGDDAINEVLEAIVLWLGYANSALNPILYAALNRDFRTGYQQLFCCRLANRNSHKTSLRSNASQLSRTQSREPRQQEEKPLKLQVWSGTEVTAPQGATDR
# Histamine H1 receptor, sequence (P35367 whole entry): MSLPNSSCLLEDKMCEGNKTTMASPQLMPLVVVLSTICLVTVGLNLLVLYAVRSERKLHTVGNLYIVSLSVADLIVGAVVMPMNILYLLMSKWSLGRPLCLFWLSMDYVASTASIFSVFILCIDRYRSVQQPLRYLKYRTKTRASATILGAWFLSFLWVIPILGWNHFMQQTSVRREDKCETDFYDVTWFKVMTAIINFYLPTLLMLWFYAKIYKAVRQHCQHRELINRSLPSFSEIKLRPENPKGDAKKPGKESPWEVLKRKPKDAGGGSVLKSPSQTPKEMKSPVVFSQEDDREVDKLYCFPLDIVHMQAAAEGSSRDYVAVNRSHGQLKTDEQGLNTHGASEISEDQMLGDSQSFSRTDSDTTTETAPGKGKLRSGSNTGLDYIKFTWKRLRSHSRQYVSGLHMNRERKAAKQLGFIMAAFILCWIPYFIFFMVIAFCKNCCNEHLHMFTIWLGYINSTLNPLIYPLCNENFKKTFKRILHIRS
# Voltage-gated inwardly rectifying potassium channel KCNH2, sequence (Q12809 whole entry): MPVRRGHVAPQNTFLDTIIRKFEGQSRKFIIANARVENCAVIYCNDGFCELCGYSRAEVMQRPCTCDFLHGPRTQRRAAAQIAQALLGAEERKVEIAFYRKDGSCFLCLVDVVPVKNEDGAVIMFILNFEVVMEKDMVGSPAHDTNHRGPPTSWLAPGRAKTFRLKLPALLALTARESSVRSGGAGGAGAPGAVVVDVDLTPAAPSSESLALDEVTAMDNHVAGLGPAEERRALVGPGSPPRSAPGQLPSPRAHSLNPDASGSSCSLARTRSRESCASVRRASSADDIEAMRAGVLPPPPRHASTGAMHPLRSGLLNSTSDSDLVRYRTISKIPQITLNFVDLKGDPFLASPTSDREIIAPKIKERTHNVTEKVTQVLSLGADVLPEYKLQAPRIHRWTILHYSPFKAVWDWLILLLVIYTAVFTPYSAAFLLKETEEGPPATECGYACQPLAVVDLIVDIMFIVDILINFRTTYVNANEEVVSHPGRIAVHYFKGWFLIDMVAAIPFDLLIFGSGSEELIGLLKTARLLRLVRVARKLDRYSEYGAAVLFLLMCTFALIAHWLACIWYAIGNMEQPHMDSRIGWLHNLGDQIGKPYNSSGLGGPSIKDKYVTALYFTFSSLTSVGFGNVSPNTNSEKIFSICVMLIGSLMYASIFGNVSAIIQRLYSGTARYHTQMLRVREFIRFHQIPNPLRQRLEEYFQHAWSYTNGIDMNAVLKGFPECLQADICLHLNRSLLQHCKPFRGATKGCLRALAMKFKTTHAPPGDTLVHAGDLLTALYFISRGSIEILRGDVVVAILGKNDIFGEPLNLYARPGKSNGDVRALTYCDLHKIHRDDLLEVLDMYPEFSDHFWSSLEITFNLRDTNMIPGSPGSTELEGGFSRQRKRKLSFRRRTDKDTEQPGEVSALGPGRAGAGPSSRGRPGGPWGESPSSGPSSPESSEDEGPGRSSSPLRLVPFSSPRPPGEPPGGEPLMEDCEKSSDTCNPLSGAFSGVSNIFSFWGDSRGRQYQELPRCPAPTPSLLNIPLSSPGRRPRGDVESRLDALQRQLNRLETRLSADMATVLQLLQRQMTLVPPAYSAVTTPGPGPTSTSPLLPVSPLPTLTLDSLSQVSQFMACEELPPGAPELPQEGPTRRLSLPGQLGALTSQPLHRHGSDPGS
Compound,IC50 (Histamine H3 receptor),further results
CN(CCN1CCCCC1)C(=O)N1CCC(C#N)(c2ccccc2)CC1,267 nM,
CN(CCN1CCCCC1)C(=O)N1CCC2(CC1)OC(=O)c1ccccc12,21 nM,
CN(CCN1CCCCC1)C(=O)N1CCC2(CC1)OCc1ccccc12,387 nM,
COc1cccc2c1[C@]1(CC[C@@H](C(=O)N(C)CCN3CCCCC3)CC1)OC2=O,3.6 nM,
CN(CCN1CCCCC1)C(=O)N1CCC(Cc2ccccc2)CC1,393 nM,
CN(CCN1CCCCC1)C(=O)N1CCN(c2ccccc2Cl)CC1,> 1000 nM,
CN(CCN1CCCCC1)C(=O)N1CCN(c2cccc(Cl)c2)CC1,297 nM,
CN(CCN1CCCCC1)C(=O)N1CCC2(CC1)Cc1ccccc1C(=O)O2,380 nM,
CN(CCN1CCCCC1)C(=O)N1CCC(c2cccc3ccccc23)CC1,343 nM,
CN(CCN1CCCCC1)C(=O)N1CCC(c2ccccc2)CC1,893 nM,
CN(CCN1CCCCC1)C(=O)N1CCC(O)(c2ccccc2)CC1,> 1000 nM,
CN(CCN1CCCCC1)C(=O)N1CCN(c2ccccc2)CC1,506 nM,
CN(CCN1CCCCC1)C(=O)N1CCN(c2ccc(Cl)cc2)CC1,160 nM,
CN(CCN1CCCCC1)C(=O)N1CCC(C(C)(C)C)CC1,> 1000 nM,
CN(CCN1CCCCC1)C(=O)N1CCC2(CC1)NC(=O)c1ccccc1N2,560 nM,
CN(CCN1CCCCC1)C(=O)N1CCC(c2ccc3ccccc3c2)CC1,110 nM,
CN(CCN1CCCCC1)C(=O)N1CCC2(CC1)CC(=O)c1ccccc1O2,68 nM,
CN(CCN1CCCCC1)C(=O)N1CCC2(CC1)c1ccccc1C(=O)N2C,45 nM,
CN(CCN1CCCCC1)C(=O)N1CCC2(CC1)Cc1ccccc1C2,530 nM,
CN(CCN1CCCCC1)C(=O)N1CCc2ccccc2C1,680 nM,
CN(CCN1CCCCC1)C(=O)N1CCC2(CC1)NC(=O)c1ccccc12,53 nM,
CN(CCN1CCCCC1)C(=O)N1CCC(C(=O)c2ccccc2)CC1,237 nM,
COc1ccc2c(c1)[C@]1(CC[C@@H](C(=O)N(C)CCN3CCCCC3)CC1)OC2=O,18 nM,
COc1ccc2c(c1)C(=O)O[C@]21CC[C@H](C(=O)N(C)CCN2CCCCC2)CC1,0.54 nM,IC50 (Histamine H1 receptor): > 10 µM; CLhep predicted [1]: 54 mL/min/kg; IC50 (Histamine H2 receptor): > 10 µM; concentration at 2 h [2]: 58 nM; IC50 (Histamine H4 receptor): > 10 µM; clearance [3]: 74 mL/min/kg; Cmax [4]: 60 nM; concentration at 2 h [5]: 270 nM; Vd [6]: 7.2 L/kg; half-life [7]: 84 min; bioavailability [8]: 7%; Drug uptake (Brain [9]): 0.48 nmol/g; CLhep predicted [10]: 18 mL/min/kg; Tmax [11]: 18 min; half-life [12]: 84 min
CN(CCN1CCCCC1)C(=O)[C@H]1CC[C@@]2(CC1)OC(=O)c1ccccc12,0.72 nM,IC50 (Histamine H1 receptor): > 10 µM; CLhep predicted [1]: 59 mL/min/kg; IC50 (Histamine H2 receptor): > 10 µM; IC50 (Histamine H4 receptor): > 10 µM; clearance [3]: 97 mL/min/kg; IC50 [13]: > 10 µM; Ratio (LLC-PK1 [14]): 1.2; concentration at 10 min [15]: 1500 nM; concentration at 10 min [16]: 370 nM; Ratio (LLC-PK1 [17]): 2; CLhep predicted [10]: 18 mL/min/kg; Drug uptake (Brain [18]): 2.4 nmol/g
CN(CCN1CCCCC1)C(=O)N1CCC2(CC1)CC(=O)c1ccccc12,43 nM,
CN(CCN1CCCCC1)C(=O)N1CCC2(CC1)NC(=O)Cc1ccccc12,783 nM,
CN(CCN1CCCCC1)C(=O)N1CCC2(CC1)OC(=O)Nc1ccccc12,> 1000 nM,
CN(CCN1CCCCC1)C(=O)N1CCC(c2ccccc2)(c2ccccc2)CC1,98 nM,
